# SR-BI HDL uptake: blocks mouse SR-BI lipid uptake from DiI-HDL. Q61009. ldlA[mSR-BI] CHO cells, DiI-HDL uptake fluorescence, 3 h. inhibition, % at 12.5 µM. 0.96% of 320,000 active. AID 488896;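 active means mean replicate inhibition of at least 70% and a set share of replicates each scoring 70 or more; inconclusive means meets just one of the two criteria; inactive means fails both criteria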;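 further: 0% = median of neutral control wells and 100% = median of positive control wells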
# Kir21 block: inhibitors of mouse Kir2.1 inward-rectifier potassium channel; P35561; B-score at 10 µM; AID 1672; HEK293-Kir2.1, FluxOR thallium flux fluorescence; stronger effect = lower value; 0.85% of 310,000 active;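 active means fluorescence ratio B-score at or below minus 3 SD of library scores, with starting-brightness B-score within 2 SD, cut at about -4.2 in these data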;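 further: channel flux triggered by added potassium and thallium sulfate stimulus; B-score of peak minus minimum fluorescence over baseline after thallium stimulus; more negative B-score means stronger Kir2.1 block with less thallium influx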
# Target sequence (P35561 whole entry, looked up): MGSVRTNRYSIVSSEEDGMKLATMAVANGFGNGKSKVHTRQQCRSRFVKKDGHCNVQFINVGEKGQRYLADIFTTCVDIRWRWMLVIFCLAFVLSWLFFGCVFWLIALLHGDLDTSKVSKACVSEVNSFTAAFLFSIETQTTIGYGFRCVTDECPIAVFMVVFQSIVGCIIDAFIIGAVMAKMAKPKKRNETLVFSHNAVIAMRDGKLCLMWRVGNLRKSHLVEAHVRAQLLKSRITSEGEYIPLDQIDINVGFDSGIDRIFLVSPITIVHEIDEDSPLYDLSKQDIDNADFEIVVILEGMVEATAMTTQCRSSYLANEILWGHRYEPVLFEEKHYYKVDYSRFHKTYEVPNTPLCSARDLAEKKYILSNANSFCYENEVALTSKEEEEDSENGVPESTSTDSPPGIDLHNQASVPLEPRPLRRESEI
# DNA FID counter: displaces DNA intercalator in HCV helicase counter-screen; DNA fluorescent intercalator displacement, fluorescence; inhibition, % at 7.9 µM; 0.17% of 290,000 active; AID 1845; in the data active means inhibition above about 37%;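 further: 0% = vehicle and 100% = reference compound; higher means more ethidium bromide displaced from hairpin DNA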
# TMEM16A act: mouse TMEM16A channel activation, primary screen; Q8BHY3; AID 623877; 0.3% of 340,000 active; HEK293 TMEM16A/YFP-H148Q/I152L, iodide quench fluorescence; stronger effect = lower value; B-score at 10 µM;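 active means fluorescence-ratio B-score plate-corrected deviation score at least 3 library SD below zero, with starting fluorescence score within 5 deviations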;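 further: channel opened by trigger with iodide after compound preincubation; score built on the fluorescence ratio of max minus min over baseline; more negative score means more quench and so TMEM16A activation or potentiation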
# TMEM16A inh: inhibitors of mouse TMEM16A calcium-activated chloride channel | HEK293 TMEM16A/YFP iodide influx fluorescence, ionomycin | Q8BHY3 | 1.2% of 310,000 active | normalized B-score (activity score, 25-100; higher = stronger inhibition) at 10 µM;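 active means ratio plate-corrected score three or more library SD toward inhibition, starting fluorescence score within five deviations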;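 further: score derived from kinetic fluorescence span divided by baseline fluorescence per well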
# SR-BI DiI-HDL act: SR-BI HDL lipid transfer activation; CHO ldlA[mSR-BI] cells, DiI-HDL uptake fluorescence, 3 h; 100 = double the neutral-control signal; 0.096% of 320,000 active; AID 504775; activation, % at 12.5 µM;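 active means mean replicate activation of at least 60% and every replicate at or above 60%; inconclusive means mean or all-replicate condition met, but not both; inactive means mean below 60% and not all replicates reaching 60%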;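 further: 0% = median plate neutral-control signal and 100% = twice that signal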
#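 Test system: SR-BI-overexpressing, LDLR-lacking CHO cells; Medium: Ham's F12 with 0.5% BSA, HEPES 25 mM, pH 7.4; Schedule: 3 h, 37 °C; Technique: bottom-read fluorescence, 550/595 nm.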
# DiI quench: quenches DiI-HDL fluorescence, an SR-BI assay artifact. AC50, µM (doses to about 35 µM), for inactives: at the highest dose activity change, negative = quenching. AID 540326. shares compounds with SR-BI HDL uptake. cell-free DiI-HDL fluorescence quenching, 30 min. 20% of 470 active;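 active means quenching, a falling signal, with AC50 below a set limit tied to the top valid dose, actives reach about 32 µM in these data; inconclusive means no clear call, values can overlap the other calls; inactive means rising signal, and the rest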
# The depositor's hits bear a star; i = inactive; u = inconclusive; x = no result given. Hits are enriched below; roughly 3% of the tested compounds scored in any of these assays.
SMILES,SR-BI HDL uptake,Kir21 block,DNA FID counter,TMEM16A act,TMEM16A inh,SR-BI DiI-HDL act,DiI quench
CC(=O)Nc1cc(NC(C)=O)cc(C(=O)OCC(=O)N(c2ccccc2)C2CCS(=O)(=O)C2)c1 (stereo unspecified),-11.6,x,x,i,x,11.6,-3.0%
CC(C)CN(C(=O)c1ccc(-n2cncn2)c([N+](=O)[O-])c1)C1CCS(=O)(=O)C1 (stereo unspecified),6.1,1.29,x,i,i,-6.1,x
COc1cccc(C(=O)NNC(=O)c2ccccc2)c1,-14.9,-0.05,-10.9,i,i,14.9,x
COC(=O)c1c(-c2ccc(OC)cc2)sc2cc3c(cc12)OCO3,11.9,x,x,i,x,-11.9,x
COc1cc(/C=C/C(=O)Nc2cccc(S(=O)(=O)NC3=NCCCCC3)c2)ccc1OCC#N,74.7*,0.5,x,i,i,-74.6,-0.3%
COc1ccc(-c2nnn(CC(=O)N(C3CCCCC3)C(C)C(=O)NC3CCCC3)n2)cc1OC (stereo unspecified),85.7*,-0.02,-31.2,i,i,-85.7,1.3%
CCc1c(C)nc2ncnn2c1Nc1ccc(C)cc1,-2.6,-0.02,-10.0,i,i,2.6,x
O=C(O)c1ccc2nc(-c3ccco3)c(-c3ccco3)nc2c1,-3.6,-3.45,-6.2,i,x,3.6,x
CSc1ccccc1OCc1cc(C(=O)N(C)Cc2c(C)n[nH]c2C)no1,77.6*,-0.54,-29.4,i,i,-77.6,-4.1%
O=C(Nc1ccccc1)C1=C(O)CC(c2ccoc2)CC1=Nc1ccccc1 (stereo unspecified),u,-0.06,-13.3,i,i,-72.4,-9.9%
Cc1cc(C)c(C(=O)N(C)C2CCCN(Cc3ccccc3F)C2)o1 (stereo unspecified),15.1,0.52,-10.1,i,i,x,x
O=C(OC1CCN(c2ncc(C(F)(F)F)cc2Cl)CC1)c1ccc(Cl)cc1,-23.1,0.26,1.0,i,i,23.1,x
O=C(NC1CC1)c1ccc(CN(c2ccccc2)S(=O)(=O)c2ccccc2)cc1,u,1,-25.9,i,i,-74.3,4.3%
CCC1(c2ccccc2)NC(=O)N(CC(=O)Nc2cc(S(=O)(=O)N3CCCCCC3)ccc2OC)C1=O (stereo unspecified),-14.8,0.11,x,i,i,14.8,x
CCCCC(=O)Nc1cccc(NC(=O)c2ccccc2Br)c1,73.7*,-1.36,-4.9,i,i,-73.7,5.8%
CCCn1c(N)c(C(=O)CSc2nncs2)c(=O)[nH]c1=O,-17.6,x,x,i,x,17.6,x
CC(C)CN(C(=O)COC(=O)c1cc2ccccc2cc1O)c1c(N)n(Cc2ccccc2)c(=O)[nH]c1=O,30.1,x,x,i,x,-30.1,x
CCOC(=O)N1CCN(C(=O)CN(C)S(=O)(=O)c2ccc(F)cc2)CC1,-1.3,1.06,-10.8,i,i,1.3,x
Cc1ccc(C)c(N2CCN(CCCNC(=O)Cn3c(=O)c4cccn4c4cccnc43)CC2)c1,u,-0.42,25.1,i,i,-70.2,-2.5%
CCOc1cc(/C=C(\C#N)C(=O)Nc2ccc(S(N)(=O)=O)cc2)ccc1OCCN1CCOCC1,-1.0,0.06,-6.2,i,i,1.0,x
Oc1ccc(/C=C/c2nc(-c3ccccc3O)n(-c3ccccc3)n2)cc1,74.3*,0.01,-9.2,i,i,-74.3,20.2µM*
O=C(Nc1ccc(F)cc1F)Nc1csc2ccccc12,x,-0.07,6.6,i,i,x,x
CC(Oc1ccc(Cl)cc1Cl)C(=O)NNC(=O)c1ccncc1 (stereo unspecified),-2.8,-0.11,x,i,i,2.8,x
CC(OC(=O)c1n[nH]c2ccccc12)C(=O)NC1CCCCC1C (stereo unspecified),0.9,x,x,i,x,-0.9,x
O=C(Nc1nc(NC(=O)c2ccco2)n(-c2ccccc2)n1)c1ccccc1,122.5*,0.22,-7.1,i,i,-122.5,1.97µM*
SMILES,SR-BI HDL uptake,Kir21 block,DNA FID counter,TMEM16A act,TMEM16A inh,SR-BI DiI-HDL act,DiI quench
N#Cc1ccccc1NC(=O)CN1CCN(c2ccccn2)CC1,-9.5,0.13,-10.1,i,i,9.5,x
Oc1ccc(Br)cc1/C=N/n1c(-c2ccccc2)n[nH]c1=S,-0.2,1.22,-10.5,i,i,0.2,x
CCOC(=O)N1CCC(NC(=O)c2ccc3c(c2)N(Cc2ccc(F)cc2)CCS3)CC1,72.3*,-0.16,-14.7,i,i,-72.4,-11.1%
COc1cccc2sc3cc(NCc4ccc(C)o4)ccc3c(=O)c12,23.2,x,x,i,x,-23.2,x
COc1ccc(-c2nnn(CC(=O)N(CC(=O)NC3CCCC3)c3cccc(C)c3)n2)cc1OC,82.9*,-0.71,-36.9,i,i,-82.9,0.2%
CC(Sc1nc2cc([N+](=O)[O-])ccc2n1-c1ccc(F)cc1)C(=O)NCc1ccc2c(c1)OCO2 (stereo unspecified),81.9*,-0.45,-3.7,i,i,-81.9,-5.7%
COc1ccc(CCNC(=O)CCC(=O)N2CC(C)Oc3ccc(Cl)cc32)cc1OC (stereo unspecified),u,1.13,-46.6,i,i,-71.2,-2.0%
O=C(Nc1nc(-c2ccccn2)cs1)c1ccc(-c2ccccc2F)o1,3.9,x,x,i,x,-3.9,-13.8%
O=C(NCc1ccccc1)C12CC3CC(CC(Br)(C3)C1)C2,x,0.04,-15.8,i,i,x,x
CC[C@]12c3[nH]c4cc(-c5ccco5)ccc4c3CCN1C(=O)[C@@H](CC(=O)NCc1ccc(OC)c(OC)c1)C[C@@H]2C(=O)N1CCN(C(=O)c2ccco2)CC1,74.8*,x,x,x,x,-74.8,-12.7%
CCOc1ccccc1/C=C/c1onc(C)c1S(=O)(=O)N1CCC(C(=O)NC(C)(C)C)CC1,84.4*,-0.35,-46.4,i,i,-84.4,4.2%
COCCN(Cc1cn(C)nc1-c1ccc(Oc2ccccc2)cc1)C(C)C,81.9*,-0.72,9.9,i,i,-81.9,-3.7%
COc1ccc(NC2CCCN(C(=O)CCc3cccc(F)c3)C2)cc1 (stereo unspecified),-10.7,-2.31,-22.1,i,i,10.7,x
Cc1cc(=O)[nH]c(SCC(=O)Nc2nc(-c3ccccc3)cs2)n1,-39.3,0.54,-8.3,i,i,39.3,x
Cn1nc(-c2ccc(Cl)cc2)c2cc(C(=O)NCCCN3CCOCC3)sc21,72.2*,1.44,3.7,i,i,-72.2,0.7%
COC(=O)/C=C/c1ccc2c(c1)S(=O)(=O)N(c1cccc(OC)c1)[C@H]2CC(=O)OC,86.6*,-1.15,x,i,i,-86.6,-5.4%

# Assay outcomes (PubChem)
